The test system of experiment [1] is Nucleic Acid. The experiment in a line: Binding affinity to HSP90A quadruplex DNA assessed as change in melting temperature at 2 uM by FRET melting assay. The class given is nucleic-acid assay. Particulars: Homo sapiens. The gist of the method: (§1)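 FAM/TAMRA dual-labelled oligonucleotides diluted to 400 nM in 60 mM potassium cacodylate pH 7.4. Annealed at 95 °C for 10 min, then cooled to RT over 3–3.5 h. Compound diluted from a 1 mM stock (10% DMSO/90% 1 mM HCl) to 2× in buffer and mixed 1:1 with DNA. Fluorescence read every 0.5 °C over 30–100 °C with a 30 s hold. ΔTm from curve fitting; triplicate.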

Experiment [2] deals with Nucleic Acid. The experiment is described as follows: Binding affinity to HSP90B quadruplex DNA assessed as change in melting temperature at 2 uM by FRET melting assay. The format is nucleic-acid assay. Particulars: Homo sapiens. The gist of the method:
as §1

For experiment [3], the system named is Nucleic Acid. The experiment in a line: Binding affinity to human 21-mer telomeric quadruplex F21T DNA assessed as change in melting temperature at 2 uM by FRET melting assay. The format is nucleic-acid assay. The gist of the method: as §1
The test system of experiment [4] is Nucleic Acid. The experiment in a line: Binding affinity to c-kit2 quadruplex DNA assessed as change in melting temperature at 2 uM by FRET melting assay. Particulars: Homo sapiens. The class given is nucleic-acid assay. In short, it runs like this: as §1
Experiment [5] deals with Nucleic Acid. The experiment in a line: Binding affinity to k-ras quadruplex DNA assessed as change in melting temperature at 2 uM by FRET melting assay. The format is nucleic-acid assay. Particulars: Homo sapiens. The gist of the method: as §1
In experiment [6] the test system is Nucleic Acid. The experiment in a line: Binding affinity to human G4 telomeric quadruplex DNA assessed as change in melting temperature at 1 uM by FRET melting assay. The format is nucleic-acid assay. The gist of the method: as §1
In experiment [7] the test system is Nucleic Acid. The experiment in a line: Binding affinity to human G4 telomeric quadruplex DNA assessed as change in melting temperature at 2 uM by FRET melting assay. The format is nucleic-acid assay. In short, it runs like this:
as §1

In experiment [8] the test system is Nucleic Acid. The experiment in a line: Binding affinity to HSP90A quadruplex DNA assessed as change in melting temperature at 1 uM by FRET melting assay. The class given is nucleic-acid assay. The note with it: Homo sapiens. In short, it runs like this: as §1
Experiment [9] has as its system Nucleic Acid. The experiment in a line: Binding affinity to HSP90B quadruplex DNA assessed as change in melting temperature at 1 uM by FRET melting assay. The format is nucleic-acid assay. The note with it: Homo sapiens. The gist of the method:
as §1

Experiment [10] concerns Nucleic Acid. The experiment in a line: Binding affinity to double stranded DNA assessed as change in melting temperature at 1 uM by FRET melting assay. The class given is nucleic-acid assay. In short, it runs like this: as §1
In experiment [11] the test system is Nucleic Acid. The experiment is described as follows: Binding affinity to double stranded DNA assessed as change in melting temperature at 2 uM by FRET melting assay. The class given is nucleic-acid assay. In short, it runs like this: as §1
For experiment [12], the system named is Nucleic Acid. The experiment in a line: Binding affinity to human 21-mer telomeric quadruplex F21T DNA assessed as change in melting temperature at 1 uM by FRET melting assay. The format is nucleic-acid assay. In short, it runs like this:
as §1

For experiment [13], the system named is Nucleic Acid. The experiment in a line: Binding affinity to c-kit2 quadruplex DNA assessed as change in melting temperature at 1 uM by FRET melting assay. The class given is nucleic-acid assay. The note with it: Homo sapiens. In short, it runs like this: as §1
Experiment [14] relates to Nucleic Acid. The experiment is described as follows: Binding affinity to k-ras quadruplex DNA assessed as change in melting temperature at 1 uM by FRET melting assay. The class given is nucleic-acid assay. Particulars: Homo sapiens. In short, it runs like this: as §1
Experiment [15] relates to A549. The experiment in a line: Antiproliferative activity against human A549 cells after 96 hrs by neubauer haemocytometer analysis. The class given is functional, cell-based. The note with it: in the assay text read “sulforhodamine B assay” for “neubauer haemocytometer analysis”. The gist of the method: (§2)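 Cancer lines seeded at 1000–4000 cells/well and WI38 fibroblasts at 6000/well, then grown 24 h. Compound added over a concentration range for 96 h. Cells fixed with 10% TCA (30 min, 4 °C), stained with 0.4% sulforhodamine B (15 min, RT), dye solubilized in 10 mM Tris base, A540 read. Normalized to untreated cells; IC50 interpolated at 50% absorbance. Triplicate.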

For experiment [16], the system named is MCF7. The experiment in a line: Antiproliferative activity against human MCF7 cells after 96 hrs by neubauer haemocytometer analysis. The format is functional, cell-based. Particulars: in the assay text read “sulforhodamine B assay” for “neubauer haemocytometer analysis”. In short, it runs like this: as §2
On the technique in general: The SRB assay estimates cell density from bound dye.

Experiment [17] is described as follows: Antiproliferative activity against human RCC4 cells after 96 hrs by neubauer haemocytometer analysis. The note with it: in the assay text read “sulforhodamine B assay” for “neubauer haemocytometer analysis”. The class given is functional, cell-based. In short, it runs like this: as §2
A short description of experiment [18]: Antiproliferative activity against human 786-O cells after 96 hrs by neubauer haemocytometer analysis. Particulars: 786-0; in the assay text read “sulforhodamine B assay” for “neubauer haemocytometer analysis”. The class given is functional, cell-based. The gist of the method:
as §2

Experiment [19] relates to MIA PaCa-2. The experiment in a line: Antiproliferative activity against human MIAPaCa2 cells after 96 hrs by neubauer haemocytometer analysis. The class given is functional, cell-based. Particulars: in the assay text read “sulforhodamine B assay” for “neubauer haemocytometer analysis”. The gist of the method: as §2
In experiment [20] the test system is WI-38. The experiment in a line: Antiproliferative activity against human WI38 cells after 96 hrs by neubauer haemocytometer analysis. The class given is cell-based. Particulars: in the assay text read “sulforhodamine B assay” for “neubauer haemocytometer analysis”. The gist of the method:
as §2

The subject of experiment [21] is duplex DNA. The experiment is described as follows: Binding affinity to duplex DNA assessed as change in melting temperature at 3 uM by FRET melting assay. The note with it: Homo sapiens.
For experiment [22], the system named is duplex DNA. Described as above. Particulars: Homo sapiens. The source holds these as a separate data set.
The test system of experiment [23] is duplex DNA. Described as above. The note with it: Homo sapiens. The source holds these as a separate data set.

Each structure is given as a SMILES string.

Take `CN1CCN(CCc2ccc(-c3ncc(-c4ccc(-c5cnc(-c6ccc(CCN7CCN(C)CC7)cc6)o5)cc4)o3)cc2)CC1`: the ΔTm in experiment [1], in experiment [2], in experiment [3], in experiment [4] and in [5] was less than 5 °C in each case.
In the case of `CC(C)N(Cc1ccc(-c2ncc(-c3cccc(-c4cnc(-c5ccc(CN(C(C)C)C(C)C)cc5)o4)c3)o2)cc1)C(C)C`, the ΔTm was less than 2 °C in experiment [6]; 2 °C in experiment [7]; 8 °C in experiment [8]; 8 °C in experiment [1]; 8 °C in experiment [9]; 9 °C in [2]. Moreover, the ΔTm in experiment [10] and in [11] was 1 °C in each case.
As for `CN1CCN(Cc2ccc(-c3ncc(-c4cccc(-c5cnc(-c6ccc(CN7CCN(C)CC7)cc6)o5)c4)o3)cc2)CC1`, the ΔTm is less than 2 °C in [6]; 2 °C in experiment [7]; 7 °C in experiment [8]; 16 °C in [1]; 3 °C in experiment [9]; 12 °C in experiment [2]. The ΔTm in [10] and in [11] was 0 °C in each case.
Turning to `c1cc(-c2cnc(-c3ccc(OCCCN4CCCC4)cc3)o2)cc(-c2cnc(-c3ccc(OCCCN4CCCC4)cc3)o2)c1`, the ΔTm in experiment [6] is less than 2 °C; in [7] it was less than 2 °C; in experiment [8], 7 °C; in experiment [1], 14 °C; in [9], 2 °C; in experiment [2], 6 °C. Also, the ΔTm in [10] and in experiment [11] was 0 °C in each case.
Consider `c1cc(-c2cnc(-c3ccc(OCCCCN4CCCC4)cc3)o2)cc(-c2cnc(-c3ccc(OCCCCN4CCCC4)cc3)o2)c1`, for which the ΔTm in experiment [6] was determined as 2 °C; in experiment [7] it was 15 °C; in [8] it was 5 °C; in experiment [1] it was 19 °C; in experiment [9], 2 °C; in experiment [2], 5 °C. Further, the ΔTm in experiment [10] and in experiment [11] was 0 °C in each case.
Take `c1cc(-c2cnc(-c3ccc(CN4CCCC4)cc3)o2)cc(-c2cnc(-c3ccc(CN4CCCC4)cc3)o2)c1`: the ΔTm in experiment [6] worked out at 2 °C; in experiment [7], 6 °C; in [8] it was 7 °C; in [1] it was 14 °C; in [9], 2 °C; in [2] it was 4 °C. For the same molecule, the shift in melting temperature (ΔTm) in [10] and in [11] was 0 °C throughout.
As for `CN1CCN(CCc2ccc(-c3ncc(-c4cccc(-c5cnc(-c6ccc(CCN7CCN(C)CC7)cc6)o5)c4)o3)cc2)CC1`, the ΔTm in experiment [6] is less than 2 °C; in experiment [7] it was 2 °C; in experiment [8] it was 14 °C; in [1], 23 °C; in experiment [9], 2 °C; in [2], 7 °C. Besides, the ΔTm in [10] was 0 °C; in experiment [11], 0 °C; in experiment [12] it was less than 2 °C; in [3] it was 2 °C; in experiment [13], less than 2 °C; in experiment [4], 2 °C. For the same molecule, the ΔTm is 7 °C in experiment [14]; 17 °C in [5]; less than 1 °C in experiment [21]; less than 1 °C in [22]; less than 1 °C in [23]. The IC50 in experiment [15] amounted to 1.02 µmol; in [16] it was 1.32 µmol; in experiment [17], 0.94 µmol; in [18], 1.33 µmol; in experiment [19], 1.25 µmol; in experiment [20] it was 2.59 µmol.
Turning to `c1cc(-c2cnc(-c3ccc(OCCN4CCCC4)cc3)o2)cc(-c2cnc(-c3ccc(OCCN4CCCC4)cc3)o2)c1`, the ΔTm is less than 2 °C in experiment [6]; less than 2 °C in [7]; 7 °C in experiment [8]; 14 °C in experiment [1]; 2 °C in experiment [9]; 6 °C in experiment [2]. The thermal shift (ΔTm) in experiment [10] and in [11] was 0 °C throughout.
In the case of `c1cc(-c2cnc(-c3ccc(CN4CCOCC4)cc3)o2)cc(-c2cnc(-c3ccc(CN4CCOCC4)cc3)o2)c1`, the ΔTm in [6] is less than 2 °C; in experiment [7], 2 °C; in [8], 6 °C; in experiment [1] it was 6 °C; in experiment [9], 5 °C; in experiment [2], 6 °C. The ΔTm in [10] and in experiment [11] was 0 °C throughout.
As to `c1cc(-c2cnc(-c3ccc(CN4CCCCCC4)cc3)o2)cc(-c2cnc(-c3ccc(CN4CCCCCC4)cc3)o2)c1`, the shift in melting temperature (ΔTm) was 3 °C in experiment [6]; 7 °C in experiment [7]; 8 °C in experiment [8]; 9 °C in experiment [1]; 9 °C in [9]; 11 °C in experiment [2]. In addition, the ΔTm in experiment [10] and in [11] was 1 °C throughout.
Take `c1cc(-c2cnc(-c3cccc(CN4CCCCC4)c3)o2)cc(-c2cnc(-c3cccc(CN4CCCCC4)c3)o2)c1`: the ΔTm in experiment [6] is less than 2 °C; in [7], less than 2 °C; in experiment [8], 5 °C; in experiment [1] it was 8 °C; in experiment [9], 3 °C; in [2], 6 °C. The ΔTm in [10] and in experiment [11] was 1 °C throughout.

By ΔTm is commonly meant the change in melting temperature against a reference sample.

(Values after ChEMBL document CHEMBL2069306, “Sequences in the HSP90 promoter form G-quadruplex structures with selectivity for disubstituted phenyl bis-oxazole derivatives” (Bioorg Med Chem Lett, 2012).)
